According to ChEMBL document CHEMBL3621143, “Discovery of BMS-641988, a Novel Androgen Receptor Antagonist for the Treatment of Prostate Cancer” (ACS Med Chem Lett, 2015):
Active and inactive are the calls of the source. The calls are words filed in the database; no cut-off is given here.

Legend:
[1] = tested on: Rattus norvegicus; test: In vivo antagonist activity at androgen receptor in immature Sprague-Dawley rat prostate weight model assessed as testosterone propionate-induced weight of seminal vesicles over full body weight at 10 mg/kg, po qd administered for 4 days; assay type: functional; parameters: scale not given: the % may be the effect or the level left
In short: (§1)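 Immature rat prostate weight PK/PD model. Oral dosing once daily at 1 or 10 mg/kg for 4 days. Seminal vesicle weight expressed as % of full body weight, n=3, scaled so testosterone-treated control = 100% and sham = 10%.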

[2] = tested on: Rattus norvegicus; test: In vivo antagonist activity at androgen receptor in immature Sprague-Dawley rat prostate weight model assessed as testosterone propionate-induced weight of seminal vesicles over full body weight at 1 mg/kg, po qd administered for 4 days; assay type: functional; parameters: scale not given: the % may be the effect or the level left; in short: as §1
[3] = target: T1, Androgen receptor (Homo sapiens, UniProt P10275); test: Displacement of [3H]-DHT from androgen receptor in human MDA-MB-453 cells after 90 mins by TopCount analysis; assay type: cell-based
T1 sequence (P10275 whole entry): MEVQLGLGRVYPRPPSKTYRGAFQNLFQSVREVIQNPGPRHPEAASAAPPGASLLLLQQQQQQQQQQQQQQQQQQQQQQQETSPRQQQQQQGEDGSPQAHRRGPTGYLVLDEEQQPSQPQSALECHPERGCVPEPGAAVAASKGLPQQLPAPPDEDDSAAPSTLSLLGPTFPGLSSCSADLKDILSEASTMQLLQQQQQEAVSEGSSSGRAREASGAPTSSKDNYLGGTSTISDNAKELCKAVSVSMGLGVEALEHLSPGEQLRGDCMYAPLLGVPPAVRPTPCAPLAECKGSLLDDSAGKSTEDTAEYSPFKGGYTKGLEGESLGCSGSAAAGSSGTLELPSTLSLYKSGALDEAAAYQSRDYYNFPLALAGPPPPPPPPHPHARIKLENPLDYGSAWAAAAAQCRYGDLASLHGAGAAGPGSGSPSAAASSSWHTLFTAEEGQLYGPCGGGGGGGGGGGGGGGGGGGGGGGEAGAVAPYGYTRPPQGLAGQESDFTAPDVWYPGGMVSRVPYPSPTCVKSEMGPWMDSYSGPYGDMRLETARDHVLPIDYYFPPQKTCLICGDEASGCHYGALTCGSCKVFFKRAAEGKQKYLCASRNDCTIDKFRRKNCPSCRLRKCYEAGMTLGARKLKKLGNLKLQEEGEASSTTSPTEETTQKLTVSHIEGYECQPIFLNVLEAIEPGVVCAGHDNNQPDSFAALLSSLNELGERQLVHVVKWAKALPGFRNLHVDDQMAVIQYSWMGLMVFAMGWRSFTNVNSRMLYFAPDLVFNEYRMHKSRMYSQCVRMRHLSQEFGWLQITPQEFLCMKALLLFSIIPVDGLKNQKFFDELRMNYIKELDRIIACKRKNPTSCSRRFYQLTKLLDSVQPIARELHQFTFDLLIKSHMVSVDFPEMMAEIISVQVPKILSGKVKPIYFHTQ

[4] = Plasma concentration in immature Sprague-Dawley rat prostate weight model at 10 mg/kg, po qd administered for 4 days measured 2 hrs post last dose on day 4; assay type: ADME, organism-based
In short: (§2)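 Immature rat prostate weight model, oral dosing once daily at 1 or 10 mg/kg for 4 days. Plasma drug concentration (µM) measured 2 hours post-dose on day 4, n=3.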

[5] = Plasma concentration in immature Sprague-Dawley rat prostate weight model at 1 mg/kg, po qd administered for 4 days measured 2 hrs post last dose on day 4; assay type: ADME, organism-based; in short: as §2
[6] = target: T1, Androgen receptor; test: Antagonist activity at androgen receptor in human MDA-MB-453 cells assessed as inhibition of DHT-induced PSA expression by alkaline phosphatase reporter gene assay; assay type: cell-based
[7] = Protein binding in mouse serum; assay type: ADME, cell-free; details: read-out: PB
[8] = tested on: CWR22; test: Antitumor activity against human CWR22 cells in Balb/c athymic (nu/nu) mouse CWR22-BMSLD1 prostate cancer xenograft model assessed as tumor growth inhibition at 150 mg/kg, po qd measured for 10 days during compound dosing; assay type: functional, organism-based
In short: (§3)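 CWR22-BMSLD1 human prostate cancer xenograft. Oral once-daily dosing at 90 mg/kg for 45 days, or at 150 mg/kg for 35 days, with a vehicle group. Median tumor volume (mm3) tracked against days post implant.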

[9] = tested on: CWR22; test: Antitumor activity against human CWR22 cells in Balb/c athymic (nu/nu) mouse CWR22-BMSLD1 prostate cancer xenograft model assessed as tumor growth inhibition at 150 mg/kg, po qd administered for 35 days measured from day 10 to 35 during compound dosing; assay type: functional, organism-based; in short: as §3

`C[C@]12O[C@@](C)(C[C@H]1NS(=O)(=O)c1ccccc1)[C@H]1C(=O)N(c3ccc(C#N)c(C(F)(F)F)c3)C(=O)[C@H]12` showed an Activity [1] of 31%, an Activity [2] of 63% and a Ki [3] of 10 nM. For the same compound, the concentration at 2 h [4] was 2400 nM, the concentration at 2 h [5] was 230 nM and the IC50 [6] was 1 nM.
Compound `CC(C)NC(=O)N[C@@H]1C[C@]2(C)O[C@]1(C)[C@@H]1C(=O)N(c3ccc(C#N)c(C(F)(F)F)c3)C(=O)[C@@H]12` has an Activity [1] of 56%, a fraction unbound [7] of under 0.01 and an Activity [2] of 115%. The Ki [3] was 31 nM, the concentration at 2 h [4] was 60000 nM and the concentration at 2 h [5] was 8300 nM. It also gave an IC50 [6] of 60 nM.
With `CCC(=O)N[C@@H]1C[C@]2(C)O[C@]1(C)[C@@H]1C(=O)N(c3ccc(C#N)c(C(F)(F)F)c3)C(=O)[C@@H]12` the Activity [1] was 34%, the fraction unbound [7] was under 0.01 and the Activity [2] was 87%. For the same compound, the Ki [3] was 3 nM, the concentration at 2 h [4] was 190000 nM and the concentration at 2 h [5] was 24000 nM. The IC50 [6] was 23 nM.
In the case of `CNS(=O)(=O)N[C@@H]1C[C@]2(C)O[C@]1(C)[C@@H]1C(=O)N(c3ccc(C#N)c(C(F)(F)F)c3)C(=O)[C@@H]12`, the Activity [1] is reported as 36%, the Activity [2] is reported as 89% and the Ki [3] is reported as 50 nM. It also gave a concentration at 2 h [4] of 230 nM, a concentration at 2 h [5] of 10 nM and an IC50 [6] of 34 nM.
In the case of `CC12C[C@H](O)[C@](C)(O1)[C@@H]1C(=O)N(c3ccc(C#N)c(I)c3)C(=O)[C@@H]12` (single isomer, unassigned), the Ki [3] is reported as 8 nM and the IC50 [6] is reported as 10 nM.
With `C[C@]12O[C@@](C)(C[C@H]1C(=O)O)[C@H]1C(=O)N(c3ccc(C#N)c(C(F)(F)F)c3)C(=O)[C@H]12` the Ki [3] was 1600 nM and the IC50 [6] was over 5000 nM.
For `C[C@]12O[C@@](C)(C[C@H]1NS(=O)(=O)c1cccnc1)[C@H]1C(=O)N(c3ccc(C#N)c(C(F)(F)F)c3)C(=O)[C@H]12`, the Activity [1] was 23%, the Activity [2] was 44% and the Ki [3] was 2 nM. For the same compound, the concentration at 2 h [4] was 520 nM, the concentration at 2 h [5] was 50 nM and the IC50 [6] was 7 nM.
With `CC(O)(CS(=O)(=O)c1ccc(F)cc1)C(=O)Nc1ccc(C#N)c(C(F)(F)F)c1` (stereo not drawn) [BICALUTAMIDE] the TGI [8] was “Active”, the Activity [1] was 41% and the Activity [2] was 69%. The concentration at 2 h [4] was 9500 nM, the concentration at 2 h [5] was 2300 nM and the TGI [9] was “inactive”.
Compound `C[C@]12O[C@@](C)(C[C@H]1N)[C@H]1C(=O)N(c3ccc(C#N)c(C(F)(F)F)c3)C(=O)[C@H]12` has an Activity [1] of 89%, an Activity [2] of 89% and a Ki [3] of 31 nM. The concentration at 2 h [4] was 480 nM, the concentration at 2 h [5] was 80 nM and the IC50 [6] was 60 nM.
`CN(C(=O)[C@@H]1C[C@]2(C)O[C@]1(C)[C@@H]1C(=O)N(c3ccc(C#N)c(C(F)(F)F)c3)C(=O)[C@@H]12)c1ccccc1` gave an Activity [1] of 43%, an Activity [2] of 88% and a Ki [3] of 50 nM. It also gave a concentration at 2 h [4] of 12000 nM, a concentration at 2 h [5] of 1800 nM and an IC50 [6] of 34 nM.
In the case of `CC(C)OC(=O)[C@@H]1C[C@]2(C)O[C@]1(C)[C@@H]1C(=O)N(c3ccc(C#N)c(C(F)(F)F)c3)C(=O)[C@@H]12`, the Ki [3] is reported as 23 nM and the IC50 [6] is reported as 22 nM.
`C[C@]12O[C@@](C)(C[C@H]1NS(C)(=O)=O)[C@H]1C(=O)N(c3ccc(C#N)c(C(F)(F)F)c3)C(=O)[C@H]12` gave an Activity [1] of 26%, an Activity [2] of 64% and a Ki [3] of 12 nM. For the same compound, the concentration at 2 h [4] was 4000 nM, the concentration at 2 h [5] was 290 nM and the IC50 [6] was 20 nM.
With `C[C@]12O[C@@](C)(C[C@H]1NS(=O)(=O)c1ccccc1F)[C@H]1C(=O)N(c3ccc(C#N)c(C(F)(F)F)c3)C(=O)[C@H]12` the Activity [1] was 24%, the Activity [2] was 56% and the Ki [3] was 1 nM. The concentration at 2 h [4] was 1900 nM, the concentration at 2 h [5] was 160 nM and the IC50 [6] was 10 nM.
